# Test results reported in ChEMBL document CHEMBL2163281, “p-(4-Azipentyl)propofol: a potent photoreactive general anesthetic derivative of propofol” (J Med Chem, 2011).
# Calls of active or inactive are those of the source. The rule behind the calls is not given here.
# Legend:
# [1] = Antagonist activity at Torpedo californica nACh receptor expressed in Xenopus oocytes assessed as inhibition of acetylcholine-induced current response; assay type: functional, cell-based; settings: Tetronarce californica, Oocyte
# Procedure, shortened: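 Torpedo nACh receptor cRNA (2α:1β:1γ:1δ, ~25 ng) injected into Xenopus oocytes. Two-electrode clamp at −50 mV in ND96. Currents were evoked by 10 μM ACh (~EC20), then by ACh plus 1–100 μM drug for 15–20 s with ~3 min washes. Currents were normalized to the ACh response and fit to a logistic inhibition equation; 3 oocytes.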
# [2] = target: T1, GABA-A receptor; alpha-1/beta-3/gamma-2 (Homo sapiens) (UniProt P14867+P18507+P28472); assay: Increase of [3H]-flunitrazepam binding to alpha1beta3gamma2 GABAA receptor expressed in HEK293S-TetR cells up to 400 uM after 1 hr by liquid scintillation counting; assay type: cell-based
# Procedure, shortened: (§1)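 Membranes from HEK293S-TetR cells expressing α1β3γ2 GABAA receptors (200 μg protein) in 10 mM phosphate pH 7.4, 200 mM KCl, 1 mM EDTA. Incubated with 3 nM [3H]muscimol or 1.5 nM [3H]flunitrazepam plus drug for 1 h at 4°C. Nonspecific binding was set with 1 mM GABA or 1 mM flurazepam. Filtered onto PEI-treated filters, then scintillation-counted; triplicates.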
# [3] = tested on: Xenopus laevis; assay: Anesthetic activity in Xenopus laevis tadpoles assessed as loss of righting reflexes; assay type: functional, organism-based; settings: Tadpole
# Procedure, shortened: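 Xenopus tadpoles in groups of 5 were held in 2.5 mM Tris HCl pH 7.4 under low light at seven concentrations from 1.0 to 20 μM, with ethanol ≤5 mM. Each animal was flipped every 10 min until a stable response, usually at 40 min. LoRR meant failure to right within 5 s. Only animals that recovered overnight were analysed. Quantal scores were fit to a logistic equation.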
# [4] = target: T1, GABA-A receptor; alpha-1/beta-3/gamma-2 (Homo sapiens); assay: Increase of [3H]-flunitrazepam binding to alpha1beta3gamma2 GABAA receptor expressed in HEK293S-TetR cells at >30 uM after 1 hr by liquid scintillation counting; assay type: cell-based; procedure, shortened: as §1
# [5] = target: T1, GABA-A receptor; alpha-1/beta-3/gamma-2 (Homo sapiens); assay: Increase of [3H]muscimol binding to alpha1beta3gamma2 GABAA receptor expressed in HEK293S-TetR cells after 1 hr by liquid scintillation counting relative to control; assay type: cell-based; procedure, shortened: as §1
# [6] = target: T1, GABA-A receptor; alpha-1/beta-3/gamma-2 (Homo sapiens); assay: Increase of [3H]-flunitrazepam binding to alpha1beta3gamma2 GABAA receptor expressed in HEK293S-TetR cells at 0.1 to 40 uM after 1 hr by liquid scintillation counting relative to control; assay type: cell-based; procedure, shortened: as §1
# [7] = target: GABA-A receptor; agonist GABA site; assay: Agonist activity at human alpha1beta2gamma2L GABAA receptor expressed in Xenopus oocytes assessed as potentiation of channel current response by two-electrode voltage clamp electrophysiology assay; assay type: functional, cell-based; settings: oocyte
# [8] = target: GABA-A receptor; agonist GABA site; assay: Agonist activity at human alpha1beta2gamma2L GABAA receptor expressed in Xenopus oocytes assessed as potentiation of GABA-induced current response by two-electrode voltage clamp electrophysiology assay; assay type: functional, cell-based; settings: oocyte
# [9] = target: T2, GABA-A receptor; agonist GABA site (Homo sapiens) (UniProt P14867+P47870+P28472+P48169+P34903+P18505+P47869+P31644+Q16445); assay: Agonist activity at human alpha1beta2gamma2L GABAA receptor expressed in Xenopus oocytes assessed as potentiation of channel current response by two-electrode voltage clamp electrophysiology assay relative to control; assay type: functional, cell-based; settings: Oocyte
# [10] = Aqueous solubility of the compound in water
# [11] = target: T3, 43 kDa receptor-associated protein of the synapse (Homo sapiens) (UniProt Q13702); assay: Binding affinity to RAPsyn assessed as photoincorporation at 1.7 uM by SDS-PAGE followed by fluorography analysis; settings: tested as the 3H-labelled form
# T3 sequence (whole entry): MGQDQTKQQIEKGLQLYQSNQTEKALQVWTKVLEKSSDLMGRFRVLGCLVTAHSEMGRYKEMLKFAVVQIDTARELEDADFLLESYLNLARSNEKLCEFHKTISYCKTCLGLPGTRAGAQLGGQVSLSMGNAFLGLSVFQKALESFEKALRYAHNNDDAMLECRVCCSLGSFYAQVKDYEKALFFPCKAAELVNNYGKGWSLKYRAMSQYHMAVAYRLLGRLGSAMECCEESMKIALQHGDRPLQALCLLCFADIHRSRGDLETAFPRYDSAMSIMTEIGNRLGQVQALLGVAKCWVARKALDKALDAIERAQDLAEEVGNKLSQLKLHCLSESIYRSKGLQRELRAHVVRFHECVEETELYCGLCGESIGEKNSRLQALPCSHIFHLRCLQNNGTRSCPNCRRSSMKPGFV
# Procedure, shortened: (§2)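 Torpedo californica electric-organ nACh receptor-rich membranes at 2 mg/mL in Torpedo saline pH 7.0 with 1 mM oxidized glutathione. Membranes were equilibrated 30 min with 1.7 μM [3H]ligand alone or with 100 μM tetracaine, 100 μM phencyclidine, 300 μM propofol and/or 1 mM carbamylcholine. Samples were UV-irradiated at 365 nm on ice for 30 min. Read-out: 8% SDS-PAGE, fluorography (2 weeks) and scintillation counting of gel bands.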
# [12] = tested on: Tetronarce californica; assay: Binding affinity to Torpedo californica nACh-gamma receptor assessed as photoincorporation at 1.7 uM by SDS-PAGE followed by fluorography analysis in presence of tetracaine; settings: tested as the 3H-labelled form; procedure, shortened: as §2
# [13] = Binding affinity to VDAC assessed as photoincorporation at 1.7 uM by SDS-PAGE followed by fluorography analysis; settings: tested as the 3H-labelled form; procedure, shortened: as §2
# [14] = tested on: Tetronarce californica; assay: Binding affinity to Torpedo californica nACh-delta receptor assessed as photoincorporation at 1.7 uM by SDS-PAGE followed by fluorography analysis in presence of tetracaine; settings: tested as the 3H-labelled form; procedure, shortened: as §2
# [15] = tested on: Tetronarce californica; assay: Binding affinity to Torpedo californica nACh-delta receptor assessed as photoincorporation at 1.7 uM by SDS-PAGE followed by fluorography analysis; settings: tested as the 3H-labelled form; procedure, shortened: as §2
# [16] = tested on: Tetronarce californica; assay: Binding affinity to Torpedo californica nACh-gamma receptor assessed as photoincorporation at 1.7 uM by SDS-PAGE followed by fluorography analysis in presence of carbamylcholine; settings: tested as the 3H-labelled form; procedure, shortened: as §2
# [17] = tested on: Tetronarce californica; assay: Binding affinity to Torpedo californica nACh-delta receptor assessed as photoincorporation at 1.7 uM by SDS-PAGE followed by fluorography analysis in presence of propofol; settings: tested as the 3H-labelled form; procedure, shortened: as §2
# [18] = tested on: Tetronarce californica; assay: Binding affinity to Torpedo californica nACh-delta receptor assessed as photoincorporation at 1.7 uM by SDS-PAGE followed by fluorography analysis in presence of phencyclidine; settings: tested as the 3H-labelled form; procedure, shortened: as §2
# [19] = Aqueous solubility of the compound in 0.01 M Tris-HCl buffer at pH 7.4; assay type: physicochemical
# [20] = target: T2, GABA-A receptor; agonist GABA site (Homo sapiens); assay: Agonist activity at human alpha1beta2gamma2L GABAA receptor expressed in Xenopus oocytes assessed as potentiation of GABA-induced current response at 6 uM by two-electrode voltage clamp electrophysiology assay relative to control; assay type: functional, cell-based; settings: Oocyte
# [21] = tested on: Tetronarce californica; assay: Binding affinity to Torpedo californica nACh-gamma receptor assessed as photoincorporation at 1.7 uM by SDS-PAGE followed by fluorography analysis in presence of propofol; settings: tested as the 3H-labelled form; procedure, shortened: as §2
# [22] = tested on: Tetronarce californica; assay: Binding affinity to Torpedo californica nACh-beta receptor assessed as photoincorporation at 1.7 uM by SDS-PAGE followed by fluorography analysis in presence of carbamylcholine; settings: tested as the 3H-labelled form; procedure, shortened: as §2
# [23] = tested on: Tetronarce californica; assay: Binding affinity to Torpedo californica nACh-gamma receptor assessed as photoincorporation at 1.7 uM by SDS-PAGE followed by fluorography analysis in presence of phencyclidine; settings: tested as the 3H-labelled form; procedure, shortened: as §2
# [24] = tested on: Tetronarce californica; assay: Binding affinity to Torpedo californica nACh-beta receptor assessed as photoincorporation at 1.7 uM by SDS-PAGE followed by fluorography analysis; settings: tested as the 3H-labelled form; procedure, shortened: as §2
# [25] = Chemical stability of the compound in 0.01 M Tris-HCl buffer at pH 7.4 at 4 degC after 2.5 days; assay type: physicochemical; settings: pH 7.4, 60 h
# Procedure, shortened: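 Held near saturation in buffer at 4°C for at least 2.5 days, then analysed by reverse-phase HPLC.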
# [26] = tested on: Tetronarce californica; assay: Binding affinity to Torpedo californica nACh-beta receptor assessed as photoincorporation at 1.7 uM by SDS-PAGE followed by fluorography analysis in presence of propofol; settings: tested as the 3H-labelled form; procedure, shortened: as §2
# [27] = Binding affinity to Na+/K+ ATPase alpha assessed as photoincorporation at 1.7 uM by SDS-PAGE followed by fluorography analysis; settings: tested as the 3H-labelled form; procedure, shortened: as §2
# [28] = tested on: Tetronarce californica; assay: Binding affinity to Torpedo californica nACh-delta receptor assessed as photoincorporation at 1.7 uM by SDS-PAGE followed by fluorography analysis in presence of carbamylcholine; settings: tested as the 3H-labelled form; procedure, shortened: as §2
# [29] = tested on: Tetronarce californica; assay: Binding affinity to Torpedo californica nACh-alpha receptor assessed as photoincorporation at 1.7 uM by SDS-PAGE followed by fluorography analysis in presence of carbamylcholine; settings: tested as the 3H-labelled form; procedure, shortened: as §2
# [30] = tested on: Tetronarce californica; assay: Binding affinity to Torpedo californica nACh-gamma receptor assessed as photoincorporation at 1.7 uM by SDS-PAGE followed by fluorography analysis; settings: tested as the 3H-labelled form; procedure, shortened: as §2
# [31] = tested on: Tetronarce californica; assay: Binding affinity to Torpedo californica nACh-beta receptor assessed as photoincorporation at 1.7 uM by SDS-PAGE followed by fluorography analysis in presence of phencyclidine; settings: tested as the 3H-labelled form; procedure, shortened: as §2
# [32] = target: T2, GABA-A receptor; agonist GABA site (Homo sapiens); assay: Agonist activity at human alpha1beta2gamma2L GABAA receptor expressed in Xenopus oocytes assessed as potentiation of GABA-induced current response at 100 uM by two-electrode voltage clamp electrophysiology assay relative to control; assay type: functional, cell-based; settings: Oocyte
# [33] = tested on: Tetronarce californica; assay: Binding affinity to Torpedo californica nACh-alpha receptor assessed as decrease photoincorporation at 1.7 uM by SDS-PAGE followed by fluorography analysis in presence of carbamylcholine and phencyclidine; parameters: scale not given: the % may be the effect or the level left; settings: tested as the 3H-labelled form; procedure, shortened: as §2
# [34] = tested on: Tetronarce californica; assay: Binding affinity to Torpedo californica nACh-alpha receptor assessed as increase photoincorporation at 1.7 uM by SDS-PAGE followed by fluorography analysis in presence of carbamylcholine and propofol; settings: tested as the 3H-labelled form; procedure, shortened: as §2
# [35] = tested on: Tetronarce californica; assay: Binding affinity to Torpedo californica nACh-beta receptor assessed as photoincorporation at 1.7 uM by SDS-PAGE followed by fluorography analysis in presence of tetracaine; settings: tested as the 3H-labelled form; procedure, shortened: as §2
structure (smiles),measurement,setting,value
CC(C)c1cccc(C(C)C)c1O [PROPOFOL],IC50,[1],7.3 µM
same,Activity,[2],inactive
same,EC50,[3],2.2 µM
same,Activity,[4],inactive
same,fold change (FC),[5],2.4
same,fold change (FC),[6],2
same,EC50,[7],50 µM
same,EC50,[8],5.2 µM
same,Activity,[9],45%
same,solubility,[10],1000 µM
CC(C)c1cc(CCCC2(C)N=N2)cc(C(C)C)c1O,Activity,[11],Active
same,Activity,[12],< 20%
same,Activity,[13],Active
same,Activity,[14],< 20%
same,Activity,[15],Active
same,Activity,[16],< 20%
same,Activity,[17],< 20%
same,Activity,[18],< 20%
same,solubility,[19],73 µM
same,fold change (FC),[20],9
same,IC50,[1],4 µM
same,Activity,[2],inactive
same,Activity,[21],< 20%
same,Activity,[22],< 20%
same,Activity,[23],< 20%
same,Activity,[24],Active
same,EC50,[3],3.2 µM
same,Stability,[25],Stable
same,Activity,[4],Active
same,Activity,[26],< 20%
same,Activity,[27],Active
same,Activity,[28],< 20%
same,Activity,[29],100%
same,Activity,[30],Active
same,fold change (FC),[5],1.6
same,fold change (FC),[6],1.6
same,EC50,[7],15 µM
same,Activity,[31],< 20%
same,EC50,[8],4.5 µM
same,fold change (FC),[32],20
same,Activity,[33],20%
same,Activity,[34],20%
same,Activity,[35],< 20%
same,Activity,[9],10%
